{"source": "ChEMBL document CHEMBL3997841", "about": "“Continued optimization of the M5 NAM ML375: Discovery of VU6008667, an M5 NAM with high CNS penetration and a desired short half-life in rat for addiction studies” (Bioorg Med Chem Lett, 2017)", "key": {"Plasma [1]": {"test_system": "Plasma", "experiment": "(§1) Fraction unbound in human plasma at 5 uM after 4 hrs by LC-MS/MS based equilibrium dialysis method", "format": "ADME, cell-free", "conditions": "4 h, 5 µM"}, "Plasma [2]": {"test_system": "Plasma", "experiment": "(§2) Fraction unbound in rat plasma at 5 uM after 4 hrs by LC-MS/MS based equilibrium dialysis method", "format": "ADME, cell-free", "conditions": "4 h, 5 µM"}, "Brain": {"test_system": "Brain", "experiment": "Fraction unbound in rat brain at 1 uM after 4 hrs by LC-MS/MS based equilibrium dialysis method", "format": "ADME, tissue-based"}, "[3]": {"target": "T1, Muscarinic acetylcholine receptor M5 (Rattus norvegicus, UniProt P08911)", "T1 sequence (P08911 whole entry)": "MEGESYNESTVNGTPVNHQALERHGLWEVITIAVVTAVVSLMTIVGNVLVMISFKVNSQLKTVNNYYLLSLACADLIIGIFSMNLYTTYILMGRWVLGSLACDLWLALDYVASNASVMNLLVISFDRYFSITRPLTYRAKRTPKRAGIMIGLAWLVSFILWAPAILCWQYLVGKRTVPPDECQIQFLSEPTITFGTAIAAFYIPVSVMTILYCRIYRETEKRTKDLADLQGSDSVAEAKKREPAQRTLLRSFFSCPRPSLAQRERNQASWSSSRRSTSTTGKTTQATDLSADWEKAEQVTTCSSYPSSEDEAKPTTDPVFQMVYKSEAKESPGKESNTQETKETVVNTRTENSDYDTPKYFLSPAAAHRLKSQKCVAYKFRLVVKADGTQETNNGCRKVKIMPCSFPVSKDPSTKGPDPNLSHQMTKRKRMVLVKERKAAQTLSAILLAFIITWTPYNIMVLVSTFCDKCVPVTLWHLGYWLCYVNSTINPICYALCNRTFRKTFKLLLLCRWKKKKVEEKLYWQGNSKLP", "experiment": "Negative allosteric modulation of rat M5 receptor expressed in CHO cells assessed as inhibition of acetyl choline-induced calcium mobilization preincubated for 150 secs followed by acetyl choline addition by Fluo-4-AM dye based fluorescence assay", "format": "functional, cell-based", "how_it_was_run": "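Calcium mobilization assay in CHO cells stably transfected with rat M5 receptor; data are means of at least three independent determinations done in triplicate.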"}, "[4]": {"target": "T2, Muscarinic acetylcholine receptor M5 (Rattus norvegicus) (UniProt P08911)", "T2 sequence (whole entry)": "T1 sequence (P08911 whole entry)", "experiment": "Negative allosteric modulation of rat M5 receptor expressed in CHO cells assessed as inhibition of acetyl choline-induced calcium mobilization at 10 uM preincubated for 150 secs followed by acetyl choline addition by Fluo-4-AM dye based fluorescence assay relative to acetyl choline; values are per cent of control"}, "[5]": {"experiment": "Clearance in rat at 1 mg/kg, iv or 3 mg/kg, po by LC-MS/MS analysis", "format": "ADME, organism-based", "conditions": "in vivo"}, "[6]": {"experiment": "Volume of distribution at steady state in rat at 1 mg/kg, iv or 3 mg/kg, po by LC-MS/MS analysis", "format": "ADME, organism-based", "conditions": "in vivo, read-out: Vdss"}, "Rattus norvegicus": {"test_system": "Rattus norvegicus", "experiment": "Oral bioavailability in rat at 3 mg/kg by LC-MS/MS analysis", "format": "ADME, organism-based", "conditions": "in vivo"}, "[7]": {"experiment": "as §1", "format": "ADME, cell-free"}, "[8]": {"experiment": "as §2", "format": "ADME, cell-free"}, "[9]": {"target": "T3, Muscarinic acetylcholine receptor M5 (Homo sapiens) (UniProt P08912)", "T3 sequence (whole entry)": "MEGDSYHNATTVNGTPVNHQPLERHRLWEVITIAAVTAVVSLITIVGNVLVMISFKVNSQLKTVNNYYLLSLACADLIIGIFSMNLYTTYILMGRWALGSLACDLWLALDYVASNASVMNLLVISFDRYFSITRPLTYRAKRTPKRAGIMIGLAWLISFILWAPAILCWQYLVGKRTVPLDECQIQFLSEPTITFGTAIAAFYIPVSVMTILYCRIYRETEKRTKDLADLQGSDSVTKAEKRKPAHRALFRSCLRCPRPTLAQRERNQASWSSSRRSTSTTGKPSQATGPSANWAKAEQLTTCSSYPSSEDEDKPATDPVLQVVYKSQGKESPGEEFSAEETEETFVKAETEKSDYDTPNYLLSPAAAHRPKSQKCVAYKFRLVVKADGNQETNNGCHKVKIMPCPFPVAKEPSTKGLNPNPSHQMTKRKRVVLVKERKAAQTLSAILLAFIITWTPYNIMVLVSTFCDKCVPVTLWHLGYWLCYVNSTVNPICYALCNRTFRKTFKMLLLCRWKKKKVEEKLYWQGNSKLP", "experiment": "Negative allosteric modulation of human M5 receptor expressed in CHO cells assessed as inhibition of acetyl choline-induced calcium mobilization at 10 uM preincubated for 150 secs followed by acetyl choline addition by Fluo-4-AM dye based fluorescence assay relative to acetyl choline; values are per cent of control"}, "[10]": {"target": "T4, Muscarinic acetylcholine receptor M5 (Homo sapiens, UniProt P08912)", "T4 sequence (P08912 whole entry)": "T3 sequence (whole entry)", "experiment": "Negative allosteric modulation of human M5 receptor expressed in CHO cells assessed as inhibition of acetyl choline-induced calcium mobilization preincubated for 150 secs followed by acetyl choline addition by Fluo-4-AM dye based fluorescence assay", "format": "functional, cell-based", "conditions": "read-out: IC50", "how_it_was_run": "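Intracellular calcium mobilization in CHO cells stably transfected with human M5 receptor, run in the presence of an ACh EC80 concentration; values are means of at least three independent determinations, each performed in triplicate.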"}, "[11]": {"experiment": "Elimination half life in rat by LC-MS/MS analysis", "format": "ADME", "conditions": "in vivo, read-out: beta t1/2"}, "[12]": {"experiment": "Clearance in rat plasma by LC/MS/MS analysis", "format": "ADME"}, "[13]": {"experiment": "Aqueous solubility of the compound", "format": "physicochemical", "conditions": "buffer"}, "[14]": {"experiment": "Selectivity ratio of IC50 for rat M5 receptor expressed in CHO cells to IC50 for human M5 receptor expressed in CHO cells", "format": "cell-based"}}}
{"smiles": "Cc1cc([C@@]23c4ccccc4C(=O)N2CCN3C(=O)c2ccc(F)c(F)c2)ccc1Cl", "values": [{"measurement": "Fu", "setting": "Plasma [1]", "value": 0.006}, {"measurement": "Fu", "setting": "Plasma [2]", "value": 0.014}, {"measurement": "Fu", "setting": "Brain", "value": 0.003}, {"measurement": "IC50", "setting": "[3]", "value": 1.6, "unit": "µM"}, {"measurement": "residual activity", "setting": "[4]", "value": 2.6, "unit": "%"}, {"measurement": "clearance", "setting": "[5]", "value": 82, "unit": "mL/min/kg"}, {"measurement": "Vd", "setting": "[6]", "value": 7.4, "unit": "L/kg"}, {"measurement": "F", "setting": "Rattus norvegicus", "value": 17, "unit": "%"}]}
{"smiles": "O=C(c1ccc(F)c(F)c1)N1CCN2C(=O)c3ccccc3[C@@]12c1ccc(N2CCC[C@H]2c2cccnc2)cc1", "values": [{"measurement": "fraction unbound at 4 h, 5 µM", "setting": "[7]", "value": "< 0.01"}, {"measurement": "fraction unbound at 4 h, 5 µM", "setting": "[8]", "value": "< 0.01"}, {"measurement": "residual activity", "setting": "[9]", "value": 6, "unit": "%"}, {"measurement": "IC50", "setting": "[10]", "value": 3.5, "unit": "µM"}, {"measurement": "half-life", "setting": "[11]", "value": "< 30", "unit": "min"}, {"measurement": "clearance", "setting": "[12]", "value": "> 70", "unit": "mL/min/kg"}]}
{"smiles": "CN(c1ccc([C@@]23c4ccccc4C(=O)N2CCN3C(=O)c2ccc(F)c(F)c2)cc1)C1CCC1", "values": [{"measurement": "solubility", "setting": "[13]", "value": 10000, "unit": "µg/mL"}, {"measurement": "fraction unbound at 4 h, 5 µM", "setting": "[7]", "value": "< 0.01"}, {"measurement": "fraction unbound at 4 h, 5 µM", "setting": "[8]", "value": "< 0.01"}, {"measurement": "residual activity", "setting": "[9]", "value": 2.6, "unit": "%"}, {"measurement": "half-life", "setting": "[11]", "value": "< 30", "unit": "min"}, {"measurement": "clearance", "setting": "[12]", "value": "> 70", "unit": "mL/min/kg"}]}
{"smiles": "O=C(c1ccc(F)c(F)c1)N1CCN2C(=O)c3ccccc3[C@@]12c1ccc(N2CCCC(F)(F)C2)cc1", "values": [{"measurement": "Ratio IC50", "setting": "[14]", "value": 2}, {"measurement": "solubility", "setting": "[13]", "value": 10000, "unit": "µg/mL"}, {"measurement": "fraction unbound at 4 h, 5 µM", "setting": "[7]", "value": "< 0.01"}, {"measurement": "fraction unbound at 4 h, 5 µM", "setting": "[8]", "value": "< 0.01"}, {"measurement": "residual activity", "setting": "[9]", "value": 3.1, "unit": "%"}, {"measurement": "IC50", "setting": "[10]", "value": 1.46, "unit": "µM"}, {"measurement": "half-life", "setting": "[11]", "value": "< 30", "unit": "min"}, {"measurement": "clearance", "setting": "[12]", "value": "> 70", "unit": "mL/min/kg"}]}
{"smiles": "O=C(c1ccc(F)c(F)c1)N1CCN2C(=O)c3ccccc3[C@@]12c1ccc(Cl)cc1", "values": [{"measurement": "solubility", "setting": "[13]", "value": "< 10", "unit": "µg/mL"}, {"measurement": "residual activity", "setting": "[9]", "value": 2.3, "unit": "%"}]}
{"smiles": "O=C(c1ccc(F)c(F)c1)N1CCN2C(=O)c3ccccc3[C@@]12c1ccc(N2CCCC(F)C2)cc1", "note": "(stereo partly drawn)", "values": [{"measurement": "fraction unbound at 4 h, 5 µM", "setting": "[7]", "value": "< 0.01"}, {"measurement": "fraction unbound at 4 h, 5 µM", "setting": "[8]", "value": "< 0.01"}, {"measurement": "residual activity", "setting": "[9]", "value": 6.9, "unit": "%"}, {"measurement": "IC50", "setting": "[10]", "value": 6.36, "unit": "µM"}, {"measurement": "half-life", "setting": "[11]", "value": "< 30", "unit": "min"}, {"measurement": "clearance", "setting": "[12]", "value": "> 70", "unit": "mL/min/kg"}]}
{"smiles": "O=C(c1ccc(F)c(F)c1)N1CCN2C(=O)c3ccccc3[C@@]12c1ccc(N2CCCCC2)cc1", "values": [{"measurement": "fraction unbound at 4 h, 5 µM", "setting": "[7]", "value": "< 0.01"}, {"measurement": "fraction unbound at 4 h, 5 µM", "setting": "[8]", "value": "< 0.01"}, {"measurement": "residual activity", "setting": "[9]", "value": 10.5, "unit": "%"}, {"measurement": "IC50", "setting": "[10]", "value": 6.04, "unit": "µM"}, {"measurement": "half-life", "setting": "[11]", "value": "< 30", "unit": "min"}, {"measurement": "clearance", "setting": "[12]", "value": "> 70", "unit": "mL/min/kg"}]}
{"smiles": "O=C(c1ccc(F)c(F)c1)N1CCN2C(=O)c3ccccc3[C@@]12c1ccc(N2CCC(F)CC2)cc1", "values": [{"measurement": "fraction unbound at 4 h, 5 µM", "setting": "[7]", "value": "< 0.01"}, {"measurement": "fraction unbound at 4 h, 5 µM", "setting": "[8]", "value": "< 0.01"}, {"measurement": "residual activity", "setting": "[9]", "value": 13.6, "unit": "%"}, {"measurement": "IC50", "setting": "[10]", "value": 4.28, "unit": "µM"}, {"measurement": "half-life", "setting": "[11]", "value": "< 30", "unit": "min"}, {"measurement": "clearance", "setting": "[12]", "value": "> 70", "unit": "mL/min/kg"}]}
{"smiles": "CC1CCCN(c2ccc([C@@]34c5ccccc5C(=O)N3CCN4C(=O)c3ccc(F)c(F)c3)cc2)C1", "note": "(stereo partly drawn)", "values": [{"measurement": "fraction unbound at 4 h, 5 µM", "setting": "[7]", "value": "< 0.01"}, {"measurement": "fraction unbound at 4 h, 5 µM", "setting": "[8]", "value": "< 0.01"}, {"measurement": "residual activity", "setting": "[9]", "value": 3.6, "unit": "%"}, {"measurement": "half-life", "setting": "[11]", "value": "< 30", "unit": "min"}, {"measurement": "clearance", "setting": "[12]", "value": "> 70", "unit": "mL/min/kg"}]}
